test: Induction of erythroid differentiation in DBA/2J mouse Friend erythroleukemia cells assessed as hemoglobin level per 10^7 cells after 3 to 6 days relative to control; type: functional, Leukemia cell
How it was run: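 On day 6, cultures that contained benzidine-positive cells were centrifuged at 350g for 10 min. Cells were washed twice in phosphate-buffered 0.9% NaCl, pH 7.4, then sonicated. Total hemoglobin was measured from absorbance at 515 nm after the lysate was incubated with benzidine, and expressed per 10⁷ cells. Cells had been seeded at 10⁵ cells/mL with compound added at seeding, 37 °C.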

Point of comparison: `CC(=O)Nc1cccc[n+]1[O-]`, Activity 22.6 µg. Against it:
- CC(=O)Nc1cccnc1 — lower, 14.4 µg
- CC(=O)Nc1ccccn1 — higher, 30.6 µg
- CC(=O)Nc1cccc(NC(C)=O)n1 — lower, 8.6 µg
- CC(=O)NCc1ccccn1 — higher, 30 µg
- CC(=O)NCCc1ccccn1 — higher, 28 µg
- CC(=O)Nc1ccc[n+]([O-])c1 — lower, 15.6 µg
- CC(=O)Nc1cc(-c2ccccc2)cc[n+]1[O-] — lower, 12.2 µg
- CC(=O)Nc1cccc(=O)n1C — lower, 22.2 µg
- CC(=O)Nc1ccc(=O)n(C)c1 — higher, 33.8 µg
- C[S+](C)[O-] [DIMETHYL SULFOXIDE] — higher, 31.2 µg

`[O-][n+]1ccc(-c2ccccc2)cc1` gave an Activity of less than 0.5 µg.

test: Induction of erythroid differentiation in DBA/2J mouse Friend erythroleukemia cells assessed as cell growth after 6 days relative to control; type: functional, Leukemia cell; parameters: concentration or dose not given beside the values
How it was run: (§1)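 Cells were seeded at 10⁵ cells/mL with compound added at seeding, in two separate experiments using twofold concentration steps. Incubation was at 37 °C. Cell number was counted with a Coulter counter on day 3, and cell counts were also taken on day 6. Growth is expressed as a percentage of untreated control cultures.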

Point of comparison: `CC(=O)Nc1ccc(=O)n(C)c1`, Activity 95%. Against it:
- CC(=O)Nc1cccnc1 — the same, 95%
- CC(=O)Nc1ccccn1 — the same, 95%
- Cn1ccccc1=O — the same, 95%
- CC(=O)Nc1cccc(NC(C)=O)n1 — the same, 95%
- [O-][n+]1ccc(-c2ccccc2)cc1 — the same, 95%
- CC(=O)NCc1ccccn1 — the same, 95%
- CC(=O)NCCc1ccccn1 — the same, 95%
- CC(=O)Nc1cc(-c2ccccc2)ccn1 — the same, 95%
- CC(=O)Nc1cccc[n+]1[O-] — the same, 95%
- CC(=O)Nc1ccc[n+]([O-])c1 — the same, 95%
- CC(=O)Nc1cc(-c2ccccc2)cc[n+]1[O-] — the same, 95%
- CC(=O)Nc1cccc(=O)n1C — the same, 95%
- CC(=O)Nc1ccc(=O)[nH]c1 — the same, 95%
- CC(=O)Nc1cccc(=O)[nH]1 — the same, 95%
- Oc1ccccn1 — the same, 95%

test: Induction of erythroid differentiation in DBA/2J mouse Friend erythroleukemia cells assessed as concentration required for maximum proportion of benzidine positive cells after 6 days; type: functional, Leukemia cell
How it was run: (§2)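 Log-phase Friend leukemia cells seeded at 10⁵ cells/mL in DMEM + 10% fetal calf serum, 37 °C, 10% CO₂. Compound added at seeding over a range of concentrations with twofold steps, in two separate experiments. Water-insoluble agents were dissolved in 50% ethanol or acetone. Me₂SO (210 mM) was the positive control. Benzidine-positive cells were scored on day 6 with benzidine peroxide stain.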

Point of comparison: `CC(=O)Nc1cccnc1`, Activity 8 mM. Against it:
- CC(=O)Nc1ccccn1 — 4-fold lower, 2 mM
- Cn1ccccc1=O — 4-fold lower, 2 mM
- CC(=O)Nc1cccc(NC(C)=O)n1 — 2-fold lower, 4 mM
- [O-][n+]1ccc(-c2ccccc2)cc1 — 20-fold lower, 0.4 mM
- CC(=O)NCc1ccccn1 — 1.9-fold higher, 15 mM
- CC(=O)NCCc1ccccn1 — within 1.5-fold, 10 mM
- CC(=O)Nc1cc(-c2ccccc2)ccn1 — 200-fold lower, 0.04 mM
- CC(=O)Nc1cccc[n+]1[O-] — within 1.5-fold, 10 mM
- CC(=O)Nc1ccc[n+]([O-])c1 — within 1.5-fold, 10 mM
- CC(=O)Nc1cc(-c2ccccc2)cc[n+]1[O-] — 8-fold lower, 1 mM
- CC(=O)Nc1cccc(=O)n1C — 2-fold higher, 16 mM
- CC(=O)Nc1ccc(=O)n(C)c1 — 4-fold lower, 2 mM
- CC(=O)Nc1ccc(=O)[nH]c1 — 8-fold lower, 1 mM
- CC(=O)Nc1cccc(=O)[nH]1 — 4-fold lower, 2 mM
- Oc1ccccn1 — within 1.5-fold, 8.6 mM
- C[S+](C)[O-] [DIMETHYL SULFOXIDE] — 26-fold higher, 210 mM

test: Induction of erythroid differentiation in DBA/2J mouse Friend erythroleukemia cells assessed as cell growth after 3 days relative to control; type: functional, Leukemia cell; parameters: concentration or dose not given beside the values; how it was run: as §1

Point of comparison: `CC(=O)Nc1ccc(=O)[nH]c1`, Activity 26%. Against it:
- CC(=O)Nc1cccnc1 — higher, 58%
- CC(=O)Nc1ccccn1 — higher, 65%
- Cn1ccccc1=O — lower, 23%
- CC(=O)Nc1cccc(NC(C)=O)n1 — higher, 80%
- [O-][n+]1ccc(-c2ccccc2)cc1 — the same, 26%
- CC(=O)NCc1ccccn1 — higher, 36%
- CC(=O)NCCc1ccccn1 — higher, 33%
- CC(=O)Nc1cc(-c2ccccc2)ccn1 — lower, 21%
- CC(=O)Nc1cccc[n+]1[O-] — higher, 74%
- CC(=O)Nc1ccc[n+]([O-])c1 — higher, 74%
- CC(=O)Nc1cc(-c2ccccc2)cc[n+]1[O-] — lower, 17%
- CC(=O)Nc1cccc(=O)n1C — higher, 55%
- CC(=O)Nc1ccc(=O)n(C)c1 — higher, 91%
- CC(=O)Nc1cccc(=O)[nH]1 — lower, 22%
- Oc1ccccn1 — lower, 11%
- C[S+](C)[O-] [DIMETHYL SULFOXIDE] — higher, 60%

test: Induction of erythroid differentiation in DBA/2J mouse Friend erythroleukemia cells assessed as benzidine positive cells after 6 days relative to control; type: functional, Leukemia cell; parameters: concentration or dose not given beside the values; how it was run: as §2

Point of comparison: `CC(=O)Nc1cccc(=O)n1C`, Activity 73%. Against it:
- CC(=O)Nc1cccnc1 — lower, 43%
- CC(=O)Nc1ccccn1 — lower, 72%
- Cn1ccccc1=O — higher, 74%
- CC(=O)Nc1cccc(NC(C)=O)n1 — lower, 28%
- CC(=O)NCc1ccccn1 — lower, 68%
- CC(=O)NCCc1ccccn1 — lower, 60%
- CC(=O)Nc1cc(-c2ccccc2)ccn1 — lower, 8%
- CC(=O)Nc1cccc[n+]1[O-] — lower, 43%
- CC(=O)Nc1ccc[n+]([O-])c1 — lower, 35%
- CC(=O)Nc1cc(-c2ccccc2)cc[n+]1[O-] — lower, 17%
- CC(=O)Nc1ccc(=O)n(C)c1 — lower, 67%
- CC(=O)Nc1ccc(=O)[nH]c1 — lower, 16%
- CC(=O)Nc1cccc(=O)[nH]1 — lower, 4%
- Oc1ccccn1 — lower, 26%
- C[S+](C)[O-] [DIMETHYL SULFOXIDE] — higher, 80%

`[O-][n+]1ccc(-c2ccccc2)cc1` showed an Activity of less than 1%.
